From the EternaBench riboswitch data come the findings set out here.

The data set deals with MS2 coat protein. Kind of data set: apparent Kd, MS2 coat protein; higher = weaker binding; RNA-MaP array; FMN 200 µM where present. An outline of the steps: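 Green signal from SNAP-549-labelled MS2 coat protein was normalised to red-channel RNA signal and to the median Fmax of control clusters. The protein was titrated from 0.7 or 1.5 nM, doubling to 3 µM, without and then with constant ligand, over designs transcribed by stalled E. coli RNA polymerase on Illumina sequencing-chip clusters, in 100 mM Tris-HCl pH 7.5, 80 mM KCl, 4 mM MgCl2, BSA, DTT, yeast tRNA and Tween-20. The apparent Kd is the median of filtered per-cluster binding-curve fits.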

Setting [1] is: designed as: OFF switch for flavin mononucleotide, no ligand.
Setting [2] is: ligand present: flavin mononucleotide, designed as: OFF switch for flavin mononucleotide.
Setting [3] is: designed as: ON switch for flavin mononucleotide, no ligand.
The mark [4] stands for this setting: ligand present: flavin mononucleotide, designed as: ON switch for flavin mononucleotide.

As for “CUGAUGUAAGGAUAUGUGUAGAAAUCAAAUCGGAUAUUCUAACAGAAGGUACAUGAGGAUCACCCAUGUGAGAA”, the “apparent Kd” value reads like this: under setting [1], 39.7 nM; under setting [2], 71.2 nM.
The like results for “GGAGAUACAUGAGGAUCACCCAUGUAGGAUAUCGGGCAUAUAUAUGGCGAAAGCCAUAUAUAUGCCGAGAAGGGCGUACACACC” were, in that order, 8.12 nM and 7.62 nM.
“AAAAGAUAAGCAGGAUAUCGAACAACUCAUGGGCUAUGCCAUCCGCACAUGAGGAUCACCCAUGUCGAGAAGGGCUAAGAGUAG”: the “apparent Kd” value by setting is: under setting [1], 9.82 nM; under setting [2], 25.8 nM.
Turning to “GGGUACAUCGGAGGAUAUCAUGUAAAUACAUGAGGAUCACCCAUGUCGAUGUAGACAUCGGAGAUUGAGAAGGCCGAUGUACCG”, the “apparent Kd” value was found to be 1400 nM under setting [3] and 52 nM under setting [4].
On to “UUUGAUUAUGUGAGGAUAUACUGUUUGUAUUGAUUGUAGAAGGUACAUGAGGAUCACCCAUGUUUUGUAUUUAU”, for which the “apparent Kd” value came out at 18.6 nM under setting [1] and 19.4 nM under setting [2].
With “AUUAACUACAUAGGAUAUUGAUACAUGAGGAUCACCCAUGUCACCCAUUUAUAUAUUAAUAUUGACAAGAAGGAUGUGGUUACA”, the “apparent Kd” value by setting is: under setting [3], 13.1 nM; under setting [4], 6.13 nM.
The like results for “AGCAACAUGAGGAUCACCCAUGUUGGUUCGAAAACGGACUCACAGGAUAUGCGGCGUAAUCGCUCGCAGAAGGGUGCGUCCUCA” were, in that order, 14.1 nM and 25.6 nM.
Consider “CAGCCCUGAGGAUAUCCACCCUCGUACAUGAGGAUCACCCAUGUUUCCCUCUGGGCUUUCGGAGAAGGCAGGUAUC”, for which the “apparent Kd” value is, setting by setting: under setting [1], 78.6 nM; under setting [2], 77.3 nM.
The like results for “UUAUGCUGAGAGAAGGUUCAAACUACAUAUUGCGCACAUGAGGAUCACCCAUGUUGGUGAAUAAGAAAGGAUAUUUUACUGUAU” were, in that order, 63.2 nM and 43.1 nM.
Take “GGCUCCGCUCGAGGAUAUAGCUGCAUGUAGUGUCCUGAGGCACAUGAGGAUCACCCAUGUGUAGGCUAGAAGGCGACGGACGCU”: the “apparent Kd” value is 76.1 nM under setting [1] and 138 nM under setting [2].
Take “ACAGCGGCAGGAUAUGCAUGCUCCGACUUAUGCCGACAAAGACAUGAGGAUCACCCAUGUAGAAGGGCCAGCGG”: the “apparent Kd” value under setting [1] was 23.1 nM and the “apparent Kd” value under setting [2] was 22.8 nM.
The corresponding values for “UGCUGGCGAGGAUAUGCUCGGGUUGCUUGUCGCGCGGUUGCACAUGAGGAUCACCCAUGUAGAAGGUGUCUGUG” are 311 nM and 438 nM.
The corresponding values for “UUAUAAAGAGUGAGGAUAUGCUGGUCCAUGGAUCAGCAGAAGGCACAUGAGGAUCACCCAUGUAAAAUAAUAUU” are 18.3 nM and 37.6 nM.
As for “CCUCAUAUUUAGGAUAUGAUGGGUUAUUAUUCGUUAGAAGGAGGUACAUGAGGAUCACCCAUGUCCCGUUUGGG”, the “apparent Kd” value under setting [1] was found to be 34.2 nM and the “apparent Kd” value under setting [2] is 32.9 nM.
The like results for “CUUUUGUGAGGAUAUCAGUAGUAAAAUAAUAAAAUUACUACUGAGAAGGCACAUGAGGAUCACCCAUGUUCCUC” were, in that order, 32.5 nM and 174 nM.
Turning to “CACAGGGAUUCAGGAUAUAUUAGCCGAGGCCGCGUAGAAGGGAAAUCCUGACAUGAGGAUCACCCAUGUUGACCCGCCUUCCAU”, the “apparent Kd” value under setting [3] is 52.8 nM and the “apparent Kd” value under setting [4] amounted to 62.5 nM.
As to “ACAUGAUAUGUAGGAUAUCACAACAUGAGUUUUAAUAUUGUUAUUUAGGAUUGAGAAGGACAUUUACAUGAGGAUCACCCAUGU”, the “apparent Kd” value reads like this: under setting [1], 17.5 nM; under setting [2], 14.6 nM.
The corresponding values for “GGAUAGGACAAAGGAUAUACGUGCUAGAGAUACUAGCAAAAUUUCCUCACAUGAGGAUCACCCAUGUAGAAGGCUGUCCUAUCG” are 6.93 nM and 14.7 nM.
Take “GUACAUACAAAGUUACAUGAGGAUCACCCAUGUUUAUUGGGAAGAAGGGUAACAUUAUUAGAUAUAUAGGAUAUUUCACAAUUG”: the “apparent Kd” value was found to be 718 nM under setting [3] and 387 nM under setting [4].
Turning to “CCAUAAAAGAUCCAAAAUUACAACAUGAGGAUCACCCAUGUGCAGGAUAUCGUGCCAGUGAAGUACGAGAAGGGCAGACACUGC”, the “apparent Kd” value amounted to 450 nM under setting [1] and 487 nM under setting [2].
The like results for “GUCAGCUCGUGAGGAUAUACAACACUGCUUCGGCAGUGUUUUAAGAUCACAUGAGGAUCACCCAUGUAGAAGGCACGAGCUGAU” were, in that order, 6.29 nM and 44 nM.
Regarding “GAUUAUAAGUAAGGAUAUGUAUAUGAAACAUAUACAGAAGGUACAUGAGGAUCACCCAUGUUCUUGCAGCGUGAAUAUGUAAUC”, the “apparent Kd” value by setting is: under setting [1], 19.1 nM; under setting [2], 28.5 nM.
On to “CAAUUUAUGUCAGGAUAUACAAUACAAUGAUUAGUAGAAGGGAUUAAUACAUGAGGAUCACCCAUGUCAUGUGUCAUAAUAACC”, for which the “apparent Kd” value reads like this: under setting [1], 26.1 nM; under setting [2], 20.1 nM.
The corresponding values for “AGCACGAAAGUGCAACGAUGUACGAGAAGGACAUGAGGAUCACCCAUGUAGCAGUAACUGCAAAUGUAGGAUAUCGUACAUCGA” are 6.54 nM and 14.7 nM.
In the case of “AGUUAAUAUCGAGGAUAUGUCUAGACACAUGAGGAUCACCCAUGUAUGUGUAUAGAAGGCGAAAAUAACAGCAUGUUACAUGCA”, the “apparent Kd” value turned out to be 37.4 nM under setting [3] and 19.9 nM under setting [4].
As to “AAACCUAUAGGAUAUACAUGAGGAUCACCCAUGUUGCGAUUUUUUAGGUAACAGAUCCGUAGAAGGGUAGGGCA”, the “apparent Kd” value runs as follows: under setting [1], 29.7 nM; under setting [2], 46.9 nM.
The like results for “AGAGUGUGAGGAUAUAUGGUAAAAGUGAAGAGAGAGGAGGAGUAGAAGGUACAUGAGGAUCACCCAUGUUUGGA” were, in that order, 42.8 nM and 36.7 nM.
The corresponding values for “AUUUUAACAUAGGAUAUCGAAUUUAUUAUUUAACGAGAAGGAUGAACAUGAGGAUCACCCAUGUGGUAUCAUGG” are 217 nM and 93.6 nM.
The like results for “GCAGGGUAUGAGAAGGCAUAAUUUAUCUUACCACAUGUUUACAUGAGGAUCACCCAUGUUUCCUAUGAGGAUAUCAUACCGUGC” were, in that order, 12.4 nM and 9.98 nM.
In the case of “UUUUAGGUAGGAUAUACAUUUUUUUUAUUAUCCUCAUUAUUACAUGAGGAUCACCCAUGUAGAAGGACCAUUUU”, the “apparent Kd” value by setting is: under setting [1], 215 nM; under setting [2], 341 nM.
Consider “UGUCGCAGCAGAGGAUAUUACAUGAGGAUCACCCAUGUAUGAACCAAUAGCUGGAAACAGCAAUGUAAGAAGGCUGCUCCGACA”, for which the “apparent Kd” value worked out at 11.7 nM under setting [1] and 128 nM under setting [2].
With “UGCGUACAAGCAGACAUGAGGAUCACCCAUGUGGUCUCAUGCGAGGAUAUCGGGAAGGAGGAUUCCGAGAAGGUGCGGUGAGCC”, the “apparent Kd” value turned out to be 157 nM under setting [3] and 39.6 nM under setting [4].
“UUACUAUCACAGAAGGCUGGAUAGUAUAUAGACGGAGGAUAUGUGACAUGAGGAUCACCCAUGUUUCACCGACAUGAGGAUCAA”: the “apparent Kd” value reads like this: under setting [1], 22.5 nM; under setting [2], 54.1 nM.
The like results for “UUUUGGCAUGUAGGAUAUGGGUCCGAUUAGGAUUUAGAAGGACAUGAGGAUCACCCAUGUGCAUUUAAUUGGUCUUUUUUUUUU” were, in that order, 102 nM and 133 nM.
Turning to “UUUGUUUUGCAAGGAUAUGUUUAAUUUUAUUUUCCUUACACAUGAGGAUCACCCAUGUUAUACUUACAGAAGGUGCGUAAUUUG”, the “apparent Kd” value was 158 nM under setting [1] and 151 nM under setting [2].
For “GCAAAGCCUGACAUGAGGAUCACCCAUGUUAGAUUGUUAUGUCAGGAUAUUGUCUAGACCCUAGACAAGAAGGGAUGCUUUGCU”, the “apparent Kd” value is, setting by setting: under setting [3], 371 nM; under setting [4], 26.9 nM.
Take “UGUGUGUGGCAGGAUAUGCCGGUCGUUGGUCGGGUAGAAGGGUCUACAUGAGGAUCACCCAUGUGGCCGGUUGG”: the “apparent Kd” value by setting is: under setting [1], 46.8 nM; under setting [2], 44 nM.
Turning to “UUACCUCAUGAGAAGGACAUGAGGAUCACCCAUGUAGGAUAUCGUGGGAGACAGGUAUUGAAUCUUCGGAUUCAAUACCUGUCU”, the “apparent Kd” value is, setting by setting: under setting [3], 418 nM; under setting [4], 25.5 nM.
For the sequence “UUUUACCAAGGAUAUACAUUUUUUUUAUUAUUUUCAUUAUAACAUGAGGAUCACCCAUGUAGAAGGUGGAUUUU”, the “apparent Kd” value under setting [1] was found to be 54 nM and the “apparent Kd” value under setting [2] was determined as 47.9 nM.
The like results for “AGUGUGUGGCAGGAUAUUCCGGUCGUGGGUCGGGAAGAAGGGUCUACAUGAGGAUCACCCAUGUGAGCGGUUGA” were, in that order, 210 nM and 241 nM.
The like results for “GGGCUGUCAGGAUAUGGGCCCGGGUUUGAAAGGGCCCGGGCCCAGAAGGGACAUGAGGAUCACCCAUGUGGCCC” were, in that order, 36.3 nM and 36.4 nM.
For the sequence “AGCUGUGGCCGAGGAUAUACAUCCUUUAUAAAACCGAAAUAUAAUCGGACAUGAGGAUCACCCAUGUAGAAGGCGGUCUCAGCA”, the “apparent Kd” value runs as follows: under setting [1], 51.4 nM; under setting [2], 702 nM.
For “UAUGUUGUUGUGAGGAUAUACUUUGUUUGACCGUAGUAGAAGGCACAUGAGGAUCACCCAUGUAGAUUUUUGGU”, the “apparent Kd” value was 9.74 nM under setting [1] and 13.6 nM under setting [2].
The corresponding values for “AUCAGCUCGUCAGGAUAUACGUAAUGGUAAGAUCACAUGAGGAUCACCCAUGUAGAAGGGACGAGCUGAUAAGCACGAAAGUGC” are 192 nM and 676 nM.
For “GGGUACAUCGGAGGAUAUCAUGUAAAUACAUGAGGAUCACCCAUGUCGAUGGAGACAUCGGAGAUUCAGAAGGCCGAUGUACCG”, the “apparent Kd” value is, setting by setting: under setting [3], 108 nM; under setting [4], 35.5 nM.
With “UAGGGAGGAGGGAGGGAGACAUGAGGAUCACCCAUGUAAUGUCAGGAUAUUCUCAUAUUAUAUUAGGAGAAGGGAUACAUAUCU”, the “apparent Kd” value by setting is: under setting [1], 49.7 nM; under setting [2], 24.7 nM.
The like results for “AAUAAACAUGAGGAUCACCCAUGUCAGGAUAUGCGUCUAUCCUUAUUGCAUAGAUACGGCAGAAGGGACUAAUG” were, in that order, 31.9 nM and 56.9 nM.
As to “AAAUAAAUGACUAAGGAUAUAUCAGAGAAAACAUGAGGAUCACCCAUGUAAUAAUAAAAAGGGUGAUAGAAGGUAGUCAACAAACA”, the “apparent Kd” value is, setting by setting: under setting [3], 222 nM; under setting [4], 44.5 nM.

One may read the apparent Kd as the concentration giving half-maximal binding under the conditions of the assay.
